For 75 variants, yeast fitness results are on record in the RNAGym collection of RNA variant scans (doi:10.1126/science.aae0568).

To fix the notation:
B1: tRNA (parent)
chain: GUUCCGUUGGCGUAAUGGUAACGCGUCUCCCUCCUAAGGAGAAGACUGCGGGUUCGAGUCCCGUACGGAACG

Variants at the floor of the assay were thinned out.

Variants of B1 are the subject of this data set. Briefly: yeast fitness relative to wild type (ratio to wild type); higher = fitter; tRNA-Arg(CCU), competitive growth, 37 C, YPD. In short, it runs like this: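 Start and end populations of a pooled competition were compared by 100-nucleotide paired-end sequencing of gene amplicons. The Saccharomyces cerevisiae strains carried tRNA-Arg(CCU) gene variants at the native genomic locus, synthesised with a 3% per-site mutation rate at 69 sites, and competed in YPD at 37°C for 24 hours in six parallel replicates. Darwinian fitness relative to wild type was based on the change in genotype frequencies. Genotypes required ≥ 100 starting reads, and estimates < 0.5 were set to 0.5.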
Regarding GUUCCGUUGGCGUAAUGGUAAAGCGUCUCUCUCCUAAGGAGAAGACUGUGGGUUCGAGUCCCGUAUGGAACG, the yeast fitness came out at 0.601.
With GUUCCGUUGGCGUAAUGGUAAAGCGUGUCCCUCCUAAGGAAAAGACUGCGGGUUCGAGUCCAGUACGGAACG, the yeast fitness was 0.655.
For the variant GUUCCGUUGGCGUAAUGGUAAAGCGUCUCCCUCCUAAGGAGAAGACUGCGGGUUCGAGUCCCGUUCGGAACG, the yeast fitness turned out to be 0.849.
For GUUCCGUUGGCGUAAUGGUAAAGCGUCUCCCUCCUAAGGAGAAGACUGCGGGUUCGUGUCCCGUACGGAACG the value was 0.606; for GUUCCGUUGGCGUAAUGGUAAAGUGUCUCUGUCCUAAGGAGAAGACUGCGGGUUCGAGUCCCGUACGGAACG, 0.531.
As for GUUCCGUUGGCGUAAUGGUAUCGCGUCUCCCUCCUAAGGAGAAGACUCCGGGUUCGAGUCCCGUACGGAACG, the figure is 0.586.
Turning to GUUCCGUUGGCGUAAUGGUAUCCCGUCUCCCUCCUAAGGAGAAGACUGCGGGUUCGAGUCCAGUACGGAACG, the yeast fitness was at most 0.5.
For GUUCCGUUGGCGUAAUGGUAUCGCGUCUCCCUCCUAAGGAGAAGACUCCGGGUUAGAGUCCCGUAGCGAACG the value was 0.526; for GUUCCGUUGGCGUAAUGGUAAAGCGUCUCCCUCCUAAGGAGAAGCCUGCGGGUCCGAGUCCCGUACGGAACG, 0.522.
For GUUCCGUUGGCGUAAUGGUAAAGCGUCUUCCUCCUAAGGAGAAGACUGCGGGUUCGAGUCCGGUACGGAACG the value was at most 0.5.
GUUCCGUUGGCGUAAUGGUAUCGCGUCUCCCUCCCAAGGAGAAGACUGCGCGUUCGAGUCCCGUACGGAACG: the yeast fitness was at most 0.5.
In the case of GUUCCGUUGGCGUAAUGGUAAAGGGUCUCCCUCCUAAGGAGAAGACUGCGGGAUCGAGUCCCGUACGGAACG, the yeast fitness is at most 0.5.
For GUUCCGUUGGCGUAAUGGUAUCGCGUCUCCCUCCUAAGGAGAAGACUGCGGGUACGAGUCUCGUACGGAACG the value was at most 0.5.
For GUUCCGUUGGCGUAAUGGUAUCGCGUCUCCCUCCUAAGGAGAAGACUGCCGGUUCGAGUCGCGUACGGAUCG the value was at most 0.5.
For GUUCCGUUGGCGUAAUGGUAAAGCGUCUUCCUCCUAAGGAGAAGACUGCGGGAUCGAGUCCCGUAUGGAACG the value was at most 0.5; for GUUCCGUUGGCGUAAUGGUAAAGCGUCUCCCUCCUAAGGAGAAGCCUGCGGGUUCGAGUCCCGUACGGAACG, 0.665; for GUUCCGUUGGCGUAAUGGUAUCGCGUCUCCCUCCUAAGGAGAAGACUGCGGGUUGGAGUCCCGUACGGAACG, 0.527.
Regarding GUUCCGUUGGCGUAAUGGUAAAGCGUCUCCGUCCCAAGGAGAAGACUGCGGGUUCGAGUCCCGUACGGAACG, the yeast fitness was at most 0.5.
For GUUCCGUUGGCGUAAUGGUAUCGCGUCUCCCUCCUAAGGAGAAAACUGCGGGUUCGAGUCCCGUACGGAACG the value was 0.782; for GUUCCGUUGGCGUAAUGGUAUCGCGUCUCCCCCCUAAGGAGAAGUCUGCGGGUUCGAGUCCCGUACCGAACG, at most 0.5.
As for GUUCCGUUGGCGUAAUGGUAAAGCGUCUCCAUCCUAAGGAGAAGACUGCGGGCUCGCGUUCCGUACGGAACG, the figure is at most 0.5; as for GUUCCGUUGGCGUAAUGGUAAAGCGUCUCCUUCGUAAGGAGAAGACUGCGGGUUCGAGUCCCGUACGGAACG, 0.536.
As for GUUCCGUUGGCGUAAUGGUAUCGCGUCUCCCUCCUAAGGAGAAGACUGGGGGUUCGAGUCCCGUACGGAACG, the yeast fitness amounted to 0.618.
In the case of GUUCCGUUGGCGUAAUGGUAUCGCGUCUCCCUCCUAAGGAGAAGACUGCGGGUUCGAGUCCUGUAGGGAACG, the yeast fitness was at most 0.5.
As for GUUCCGUUGGCGUAAUGGUAUCGCGUCUCCAUCCUAAGGAGAAGACUGCGGGUUCGAGUCUCGUACGGAACG, the figure is at most 0.5; as for GUUCCGUUGGCGUAAUGGUAUCGCGUCUCCCUCCUAAGGAGAAGACUGCGGGUUCGAGUCCCGUACGUAACG, 0.752; as for GUUCCGUUGGCGUAAUGGUAUCGCGUCUCCCUCCUAAGGAGAAGACUGUGGGUACGAGUCCCGUACGGAACG, at most 0.5.
For GUUCCGUUGGCGUAAUGGUAUCGCGUCUCCGUCCUAAGGUGAAGACUGCCGGUUCGAGUCACGUAUGGAACG the value was 0.513; for GUUCCGUUGGCGUAAUGGUAUCGCGUCUCCCUCGCAAGGAGAAGACUGCGGGUUCGAGUCCCGUACGGAACG, 0.785.
For the variant GUUCCGUUGGCGUAAUGGUAUCGCGUCUCCGUGCUAAGGAGAAGACUGCGGGUUCGAGUCCCGUACGGAACG, the yeast fitness was at most 0.5.
For GUUCCGUUGGCGUAAUGGUAUCGCGUCUCCCUCGUAAGGAGUAGACUGCGGGUUCGAGUCUCGUACGGAACG the value was at most 0.5; for GUUCCGUUGGCGUAAUGGUAUCGCGUCUCGUUCCUAAGGAGAAGACUCCGGGUUCGAGUCCCGUACGGAACG, 0.753; for GUUCCGUUGGCGUAAUGGUAAAGCGUCUCCGUCCUAAGGAGAAGAAUGUGGGUCCGAGUCCCGUACGAAACG, 0.581.
For GUUCCGUUGGCGUAAUGGUAUCGCGUCUCCCUCCUAAGGAGAAGACUGCGGGUCCGAGUCCCGUACGGAACG the value was 0.703; for GUUCCGUUGGCGUAAUGGUAUCGCGUCUCCCUCAUAAGGAGAAGACUGCGGGUACGAGUCCAGUACGGAGCG, at most 0.5.
Take GUUCCGUUGGCGUAAUGGUAAAGGGUCUCCCUCCUAAGGAGAAGACUGCGGGUUCGAGUCCCGUUCGGCACG: the yeast fitness is at most 0.5.
As for GUUCCGUUGGCGUAAUGGUAAAGGGUCUCCCCCUUAAGGAGAAGACUGCGGGUUCGAGUCCCGUACGGAACG, the figure is at most 0.5; as for GUUCCGUUGGCGUAAUGGUAUCGCGUCUCCCUUCUAAAGAGAAGUCUGCGGGUUCGAGUCCUGUACGGAACG, at most 0.5; as for GUUCCGUUGGCGUAAUGGUAAAGGGUCUCCCUCCUAAGGAGAAGACUGCGGGUUCCAGUCCCGUACGGAACG, 0.786.
With GUUCCGUUGGCGUAAUGGUAAAGCGUCUGCCUCCUAAGGAGAAGACUGCGGGUUCGAAUCCCGUACCGAACG, the yeast fitness was at most 0.5.
As for GUUCCGUUGGCGUAAUGGUAUCGCGUCUCCCUCCUAAGGAGAAGACUGCGGGUACCAGUCCCGUACGGAGCG, the figure is 0.576; as for GUUCCGUUGGCGUAAUGGUAAAGCGUCUCCGUCCUAAGGACAAGACUGCGGGUUCGAGUCCCCUACGGAUCG, at most 0.5; as for GUUCCGUUGGCGUAAUGGUAUCACGUCUCCCUCCUAUGGAGAAGACUGCGGGUUCGAGUCCCGUACGGAACG, at most 0.5.
Take GUUCCGUUGGCGUAAUGGUAAAGGGUCUCCCUCCUGAGCAGAAGACUGCGGGUUCAAGUCCCGUACGGAACG: the yeast fitness is at most 0.5.
As for GUUCCGUUGGCGUAAUGGUAUCGCGUCUCCCUCCUAAGGAGAACACUGCGGGUUCGAAUCCCGUGCGGAACG, the figure is at most 0.5; as for GUUCCGUUGGCGUAAUGGUAUCGCGUCUCCCUCCUAAGGAGAAGACUCCGGGUUAGAGUCCCGUAUGGAACG, at most 0.5; as for GUUCCGUUGGCGUAAUGGUAUCGCAUCUCCCUCCUAAGGAGAAGACUGCGGGUUCCAGUCCCGUACGGAACG, at most 0.5.
Take GUUCCGUUGGCGUAAUGGUAAAGCGUCUCCCUCCUGAGGAGAAGACUGCGGGUUCGAGUCCCGUACGGAACG: the yeast fitness is 0.8.
As for GUUCCGUUGGCGUAAUGGUAAAGCGUUUCCCUCCUAAGGAGAAGACUGCGGGUUCGAGUCCCGUACGGAACG, the figure is 0.976; as for GUUCCGUUGGCGUAAUGGUAUCGCGUCUCCCUCCUAAGGAGAAGACUGCGGAUUCGAGUCCGGUACGGAACG, at most 0.5; as for GUUCCGUUGGCGUAAUGGUAUCGCGUCUCCCUCCUAAGGAGAAGACUGCGGGUUCGAGUCCCGUACCGAACG, 0.645.
As for GUUCCGUUGGCGUAAUGGUAUCGCGUCUCCCUCCUAAGGAGAAGACUGCGGGUUCGAGUCCCGUACUGAACG, the figure is 0.742; as for GUUCCGUUGGCGUAAUGGUAUCGCGUCUCCCUCCUAACGAGAUGACUGCAGGUUCGAGUCCCGUCCGGAACG, at most 0.5; as for GUUCCGUUGGCGUAAUGGUAAAGCGUGUCCCUCCUAACGAGACGACUGCGGGUUCGAGUCCCGUAUGGGACG, at most 0.5.
Turning to GUUCCGUUGGCGUAAUGGUAUCGCGUCUCCCUCCUAAGGAGAAGAGCGCGGGUUCAAGUACCGUACGGAACG, the yeast fitness is at most 0.5.
Regarding GUUCCGUUGGCGUAAUGGUAUCGCGUCACCCUCCUAAGGUGAAGACUGCGGGUUAGAGUCCCGUACGGAGCG, the yeast fitness was at most 0.5.
GUUCCGUUGGCGUAAUGGUAUCGCGUCUCCCUCGUAAGGAGAAGACUGCGGAUUCGAGUCACGUACGGAACG: the yeast fitness amounted to 0.553.
For GUUCCGUUGGCGUAAUGGUAUCGCGUCUCCCUCAUAAGGAGAAGACUGCGGGUUCCAGUCCCACACCGAACG the value was at most 0.5; for GUUCCGUUGGCGUAAUGGUAAAGUGUCUCCCUCCUAAGGAGAAGACUGCGGGUUCGACUCCGGUACGGAACG, at most 0.5; for GUUCCGUUGGCGUAAUGGUAUCGCGUCUCCAUCCUAAGCAGAAGACUGCGGGUUCGAGUCCCGUAUGGAACG, at most 0.5.
For GUUCCGUUGGCGUAAUGGUAAAGCGUCUUCCUCCUAAGGAGAAGACUGCGGGUUUGAGUCCCGUACGGAACG the value was 0.579.
Regarding GUUCCGUUGGCGUAAUGGUAAAGCGUCUCUGUCCUAAGGAGAAGACUGCGGGUUCGCGUCCCGUCCGGACCG, the yeast fitness was at most 0.5.
For GUUCCGUUGGCGUAAUGGUAUCGCGUCGCCCUCCUAAGGAGAAGACUGCGGGUUCAAGUCCCGUACGGAACG the value was at most 0.5; for GUUCCGUUGGCGUAAUGGUAAAGCGUCUCUGUCCUAAGGAGAAGACUGCGGGUUCGAGUCUCGUACGGCACG, at most 0.5; for GUUCCGUUGGCGUAAUGGUAAAGCGUCUCCCUCCUAAGGGGAAGACUGCGGGUUCGAGUGCCGUACGGAGCG, at most 0.5.
With GUUCCGUUGGCGUAAUGGUAAAGCGUCUCCCUCCUAAGGCGAAGACUGCCGGUUCGAGUCCCGUACCGAACG, the yeast fitness was at most 0.5.
For GUUCCGUUGGCGUAAUGGUAUCGCGUCUCCCUCCUAAGGAGAAGACUGCGGGUUCGAGUCCCGUAAGGAACG the value was 0.574; for GUUCCGUUGGCGUAAUGGUAUCGCGUCUCCUUCCUAAGGAGAAGACUGCGGGUUCGUGUCCCGUACGGAACG, at most 0.5; for GUUCCGUUGGCGUAAUGGUAAAGCGUCUGCCUCCUAAGGAGAAGACUGCGGGUUCGAGUCUCGUACGGAACG, at most 0.5.
For GUUCCGUUGGCGUAAUGGUAUCGCGUCUCCCUCCUAAGGAGAAGACUGCGGGUUCGAGUCACGUACAGAACG the value was at most 0.5; for GUUCCGUUGGCGUAAUGGUAUCGCGUCUCCCUCGUAAGGAGAAGACUGCGCGUUCGAGUCCCCUCCGGAACG, at most 0.5; for GUUCCGUUGGCGUAAUGGUAAAGGGUCUCCCUCCUAAGGAGAAGACUGCGGGUUCGAGUCCCGUACGGUACG, at most 0.5.
As for GUUCCGUUGGCGUAAUGGUAUCGCGUCUCCCUCGUAAGGAGAAGACUGCGGGUUCAAGUCCCGUACGGAACG, the figure is at most 0.5; as for GUUCCGUUGGCGUAAUGGUAAAGAGUCUCCCUCCUAAGGAGAAGACUGCGGGUUCGAGUCCCGUACGGAACG, 0.54.
On to GUUCCGUUGGCGUAAUGGUAAAGGGUCUCCCUCCUCAGGAGAAGACUGCGGGUUCGAGUCCCGUACGGAACG, for which the yeast fitness was at most 0.5.
